The source made the active and inactive calls. The rule behind the calls is not given here.
Experiments:
[1] = target: T1, Protein cereblon/Histone-lysine N-methyltransferase EZH2 (Homo sapiens) (UniProt Q15910+Q96SW2); assay: PROTAC activity at CRBN E3 ligase/EZH2 in PRC2 complex in human SK-OV-3 cells assessed as reduction in H3K27me3 level at 1 uM incubated for 48 hrs by Western blot analysis; type: cell-based
In short: (§1)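 Cells cultured in DMEM or RPMI 1640 with 10% FBS and 1% penicillin-streptomycin, 37 °C, 5% CO2; exposed to 1 μM compound for 48 h. Lysates run on SDS-PAGE and transferred to nitrocellulose. Blocked 2 h in 5% skim milk, primary antibody overnight at 4 °C, then secondary antibody. Chemiluminescent detection of PRC2 subunits and H3K27me3.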

[2] = target: T1, Protein cereblon/Histone-lysine N-methyltransferase EZH2 (Homo sapiens); assay: PROTAC activity at CRBN E3 ligase/EZH2 in PRC2 complex in human WSUDLCL2 cells assessed as downregulation of SUZ12 expression at 1 uM pretreated with GSK126 for 4 hrs followed by compound addition and measured after 48 hrs by Western blot analysis; type: cell-based
In short: (§2)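 WSU-DLCL-2 cells pretreated 4 h with the named inhibitor, then compound added and incubated a further 48 h. EZH2, SUZ12, EED and RbAp48 measured by western blot (nitrocellulose transfer, skim-milk block, primary antibody overnight at 4 °C, chemiluminescent detection).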

A549 [3] = assay: Downregulation of TACC3 mRNA expression in human A549 cells at 10 uM incubated for 48 hrs by qRT-PCR analysis; type: functional, cell-based
In short: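 Cells treated 48 h. Total RNA extracted with Trizol, reverse-transcribed, and SYBR RT-qPCR run: 95 °C 30 s, then 40 cycles of 95 °C 6 s and 60 °C 20 s. mRNA normalized to the DMSO-treated group. Mean SD of three independent experiments, t-test versus DMSO.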

[4] = target: T1, Protein cereblon/Histone-lysine N-methyltransferase EZH2 (Homo sapiens); assay: PROTAC activity at CRBN E3 ligase/EZH2 in PRC2 complex in human WSUDLCL2 cells assessed as increase in EZH2 ubiquitination at 1 uM measured after 48 hrs by co-immunoprecipitation assay; type: cell-based
In short: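 WSU-DLCL-2 cells treated with 1 μM compound for 48 h and lysed in RIPA buffer. Lysates incubated with antibodies overnight at 4 °C, then 3 h with Protein G agarose beads at 4 °C. Proteins eluted in IP buffer and ubiquitination of the target probed by immunoblot.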

[5] = target: T1, Protein cereblon/Histone-lysine N-methyltransferase EZH2 (Homo sapiens); assay: PROTAC activity at CRBN E3 ligase/EZH2 in PRC2 complex in human LNCaP cells assessed as induction of EED degradation by measuring reduction in EED protein level at 1 uM incubated for 48 hrs by Western blot analysis; type: cell-based
In short: (§3)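 Cancer cell lines exposed to 1 μM compound for 48 h. Lysates immunoblotted (SDS-PAGE, nitrocellulose, 5% milk block, primary antibody overnight at 4 °C) for EZH2, SUZ12, EED, RbAp48 and H3K27me3. Bands quantified by densitometry and normalized to GAPDH.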

NCI-H1299 = assay: Antiproliferative activity against EZH2-knockdown human NCI-H1299 cells assessed as inhibition of cell growth at 10 uM treated for 9 days by optical microscopic analysis; type: functional, cell-based; details: time 9.0 day
In short: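 Cells seeded at 5 × 10³ per well, grown 24 h, then exposed to compound at 10 μM for 9 days with medium refreshed. Cells were photographed and counted on days 1, 3, 5, 7 and 9. For lines 1-2, EZH2-targeting or control shRNA was induced in the cells. Mean SD of three independent experiments; t-test against control.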

[6] = target: T1, Protein cereblon/Histone-lysine N-methyltransferase EZH2 (Homo sapiens); assay: PROTAC activity at CRBN E3 ligase/EZH2 in PRC2 complex in human A2780 cells assessed as induction of EZH2 degradation by measuring reduction in EZH2 protein level at 1 uM incubated for 48 hrs by Western blot analysis; type: cell-based; in short: as §3
WSUDLCL2 [7] = assay: Antiproliferative activity against human WSUDLCL2 cells harboring EZH2-Y641F mutant assessed as inhibition of cell growth incubated for 3 to 7 days by optical microscopic analysis (Rvb= 4.92 uM); type: functional, cell-based
[8] = target: Polycomb protein SUZ12 (Homo sapiens) (UniProt Q15022); assay: Binding affinity to SUZ12 in human WSUDLCL2 cells assessed as thermal stability by measuring shift in temperature at 60 uM pretreated with proteasome inhibitor MG132 for 1 hr followed by compound addition incubated for 2 hrs by cellular thermal shift based Western blot analysis; type: cell-based
Chain of Polycomb protein SUZ12 (Homo sapiens) (Q15022 whole entry): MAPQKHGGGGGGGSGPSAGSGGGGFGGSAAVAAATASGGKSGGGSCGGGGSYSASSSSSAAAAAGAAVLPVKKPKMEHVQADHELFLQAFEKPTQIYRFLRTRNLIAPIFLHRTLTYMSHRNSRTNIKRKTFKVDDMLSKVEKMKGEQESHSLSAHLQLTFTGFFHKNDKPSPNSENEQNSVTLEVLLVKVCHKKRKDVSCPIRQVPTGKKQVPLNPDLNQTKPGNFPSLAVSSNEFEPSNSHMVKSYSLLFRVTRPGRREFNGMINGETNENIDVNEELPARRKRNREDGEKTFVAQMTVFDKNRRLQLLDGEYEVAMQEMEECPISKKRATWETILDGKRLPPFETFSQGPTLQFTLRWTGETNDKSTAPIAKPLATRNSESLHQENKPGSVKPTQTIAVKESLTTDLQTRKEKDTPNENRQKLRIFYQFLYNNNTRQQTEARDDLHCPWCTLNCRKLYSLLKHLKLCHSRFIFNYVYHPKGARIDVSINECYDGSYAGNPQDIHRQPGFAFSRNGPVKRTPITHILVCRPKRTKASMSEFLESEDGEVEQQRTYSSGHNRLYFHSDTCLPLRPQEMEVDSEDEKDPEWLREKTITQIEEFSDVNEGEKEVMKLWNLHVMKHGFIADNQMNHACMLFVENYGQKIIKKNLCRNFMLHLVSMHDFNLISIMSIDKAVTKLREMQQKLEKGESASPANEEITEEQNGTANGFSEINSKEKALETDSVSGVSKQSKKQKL
In short: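 Cellular thermal shift: cells suspended at 1.5 × 10⁶/mL and pretreated with MG-132 (5 μM, 1 h), then given 60 μM compound for 2 h with a DMSO control. Cells were lysed in RIPA with cocktail for 1 h. Supernatant aliquots were heated 6 min at 45, 48, 51, 54, 57 and 60 °C and centrifuged 15 min. Soluble protein was immunoblotted; bands quantified by densitometry; three independent experiments.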

[9] = target: T1, Protein cereblon/Histone-lysine N-methyltransferase EZH2 (Homo sapiens); assay: PROTAC activity at CRBN E3 ligase/EZH2 in PRC2 complex in human WSUDLCL2 cells assessed as downregulation of EZH2 expression at 1 uM pretreated with MLN4924 for 4 hrs followed by compound addition and measured after 48 hrs by Western blot analysis; type: cell-based; in short: as §2
WSUDLCL2 [10] = assay: Inhibition of PRC2 in human WSUDLCL2 cells assessed as suppression H3K27 trimethylation at 10 uM incubated for 48 hrs by Western blot analysis; type: cell-based
In short: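 Lysates run on SDS-PAGE and transferred to nitrocellulose. Membranes blocked with 5% skim milk for 2 h, primary antibody applied overnight at 4 °C, then secondary antibody and chemiluminescent detection of histone H3 methylation marks.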

[11] = target: T1, Protein cereblon/Histone-lysine N-methyltransferase EZH2 (Homo sapiens); assay: PROTAC activity at CRBN E3 ligase/EZH2 in PRC2 complex in human LNCaP cells assessed as reduction in H3K27me3 level at 1 uM incubated for 48 hrs by Western blot analysis; type: cell-based; in short: as §1
[12] = target: T1, Protein cereblon/Histone-lysine N-methyltransferase EZH2 (Homo sapiens); assay: PROTAC activity at CRBN E3 ligase/EZH2 in PRC2 complex in human WSUDLCL2 cells assessed as induction of EED degradation at 10 uM incubated for 48 hrs by Western blot analysis; type: cell-based
A549 [13] = assay: Upregulation of […] mRNA expression in human […] cells at 5 uM incubated for 48 hrs by qRT-PCR analysis; type: functional, cell-based
In short: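 A549 cells treated 48 h. Trizol RNA extraction, reverse transcription, SYBR qPCR (95 °C 30 s; 40 cycles of 95 °C 6 s, 60 °C 20 s). mRNA normalized to DMSO-treated cells; mean ± SD of three independent experiments.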

WSUDLCL2 [14] = assay: Upregulation of TXINP mRNA expression in human WSUDLCL2 cells at 1 uM incubated for 48 hrs by qRT-PCR analysis; type: functional, cell-based
In short: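 WSU-DLCL-2 or Pfeiffer cells treated 48 h. Trizol RNA extraction, reverse transcription, SYBR qPCR (95 °C 30 s; 40 cycles of 95 °C 6 s, 60 °C 20 s). mRNA normalized to DMSO-treated cells; mean ± SD of three independent experiments, t-test.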

[15] = target: T1, Protein cereblon/Histone-lysine N-methyltransferase EZH2 (Homo sapiens); assay: PROTAC activity at CRBN E3 ligase/EZH2 in PRC2 complex in human SK-OV-3 cells assessed as induction of EZH2 degradation by measuring reduction in EZH2 protein level at 1 uM incubated for 48 hrs by Western blot analysis; type: cell-based; in short: as §1
[16] = target: T1, Protein cereblon/Histone-lysine N-methyltransferase EZH2 (Homo sapiens); assay: PROTAC activity at CRBN E3 ligase/EZH2 in PRC2 complex in human WSUDLCL2 cells assessed as downregulation of EZH2 expression at 1 uM pretreated with EPZ6438 for 4 hrs followed by compound addition and measured after 48 hrs by Western blot analysis; type: cell-based; in short: as §2

T1 sequence (Q15910 whole entry, looked up): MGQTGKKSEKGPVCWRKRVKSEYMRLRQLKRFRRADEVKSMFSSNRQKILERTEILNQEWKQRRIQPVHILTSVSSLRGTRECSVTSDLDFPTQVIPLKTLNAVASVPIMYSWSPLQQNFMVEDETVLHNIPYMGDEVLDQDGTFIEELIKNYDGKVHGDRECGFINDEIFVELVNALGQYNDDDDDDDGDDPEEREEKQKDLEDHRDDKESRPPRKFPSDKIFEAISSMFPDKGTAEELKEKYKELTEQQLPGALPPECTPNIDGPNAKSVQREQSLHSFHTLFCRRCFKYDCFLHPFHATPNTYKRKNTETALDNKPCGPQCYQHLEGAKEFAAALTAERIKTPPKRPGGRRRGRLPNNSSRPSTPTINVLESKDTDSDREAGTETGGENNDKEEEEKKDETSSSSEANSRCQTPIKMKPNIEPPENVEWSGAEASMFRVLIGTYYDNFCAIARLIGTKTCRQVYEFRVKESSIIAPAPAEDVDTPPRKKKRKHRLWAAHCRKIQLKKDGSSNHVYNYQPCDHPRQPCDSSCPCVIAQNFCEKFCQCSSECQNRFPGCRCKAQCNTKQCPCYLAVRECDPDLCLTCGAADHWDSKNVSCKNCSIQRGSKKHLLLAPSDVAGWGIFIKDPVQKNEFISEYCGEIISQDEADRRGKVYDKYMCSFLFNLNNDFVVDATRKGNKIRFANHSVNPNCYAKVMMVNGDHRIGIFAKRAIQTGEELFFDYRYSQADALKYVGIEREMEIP
T1 sequence (Q96SW2 whole entry, looked up): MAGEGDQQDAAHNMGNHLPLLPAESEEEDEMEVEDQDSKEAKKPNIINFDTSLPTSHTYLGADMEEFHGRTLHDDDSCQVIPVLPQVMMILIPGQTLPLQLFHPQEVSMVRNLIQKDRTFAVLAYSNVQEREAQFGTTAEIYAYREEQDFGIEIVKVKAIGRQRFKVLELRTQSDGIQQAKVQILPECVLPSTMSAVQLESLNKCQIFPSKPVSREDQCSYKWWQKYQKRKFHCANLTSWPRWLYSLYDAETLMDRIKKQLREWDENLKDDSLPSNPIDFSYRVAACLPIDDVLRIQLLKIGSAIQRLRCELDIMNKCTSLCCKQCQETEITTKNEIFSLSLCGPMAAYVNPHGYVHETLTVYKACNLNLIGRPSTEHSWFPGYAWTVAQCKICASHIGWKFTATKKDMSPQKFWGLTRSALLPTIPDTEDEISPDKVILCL

Activity [1]: Active | Activity [2]: inactive | Activity [4]: Active | Activity [5]: Active | Activity [6]: Active | Activity [8]: inactive | Activity [9]: inactive | Activity [11]: Active | Activity [12]: inactive | Activity [15]: Active | Activity [16]: inactive
SMILES: CCN(c1cc(-c2ccc(CN3CCN(CCCCCCCOc4cccc5c4C(=O)N(C4CCC(=O)NC4=O)C5=O)CC3)cc2)cc(C(=O)NCc2c(C)cc(C)[nH]c2=O)c1C)C1CCOCC1 (configuration not stated)
Activity (A549 [3]): Active | Activity (NCI-H1299): Active | IC50 (WSUDLCL2 [7]): 3.69 µM | inhibition (WSUDLCL2 [10]): Active | Activity (A549 [13]): Active | Activity (WSUDLCL2 [14]): inactive
